The subject of series [1] is Liver microsome. The experiment in a line: Metabolic stability in human liver microsomes assessed as compound remaining. Type of series: ADME. The gist of the method:
(§1)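 Liver microsome stability: percent of compound remaining after incubation with […] (3 µM microsomes in some cases).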

Series [2] addresses T1, P2Y purinoceptor 1 (Homo sapiens, UniProt P47900). Kind of series: Antagonist activity at P2Y1 receptor in human platelets by FLIPR assay in presence of 2-methylthio-ADP. In a few lines: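 Washed human platelets with endogenous P2Y1; calcium signalling read by FLIPR with reduced protein (~0.1% BSA); agonist 2-methylthio-ADP at 1 µM; IC50 given as mean ± SD.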
The test system of series [3] is Liver microsome. Kind of series: Metabolic stability in rat liver microsomes assessed as compound remaining. Type of series: ADME. The gist of the method:
as §1
For orientation: Liver microsomes are a subcellular fraction often used to study metabolism.

Another series has as its system Platelet. Kind of series: Inhibition of ADP-induced platelet aggregation in platelet-rich human plasma. Type of series: functional. In a few lines:
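Human platelet-rich plasma; aggregation triggered by 10 µM ADP; IC50 determined.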

Series [4] addresses T1, P2Y purinoceptor 1. The experiment in a line: Binding affinity to P2Y1 receptor in human platelets.
A short description of series [5]: Aqueous solubility of the compound at pH 6.5. The following applies: aqueous medium. Type of series: physicochemical. In a few lines: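 Aqueous solubility taken on crystalline material: free base at pH 6.5, mono-methanesulfonic acid salt at pH 3.9.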
Series [6] has as its system Liver microsome. Kind of series: Metabolic stability in human liver microsomes assessed as GSH adduct formation. Type of series: ADME. In a few lines: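 Human liver microsomes incubated with glutathione to detect reactive intermediates; GSH adduct (M+GSH) measured as percent.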

pIC50, pKi: −log10 of the molar value. Converted amounts (≈) assume the structure as drawn.

Broadly, the pIC50 is the negative decadic logarithm of the IC50, by convention in mol/L. As a reminder, the pKi is −log10 of the Ki, conventionally taken in molar units. Higher therefore signals a low Ki. A word on the solubility: it is how much of the substance goes into solution per volume. Read a low solubility as a poorly soluble substance.

T1 sequence (P47900 whole entry): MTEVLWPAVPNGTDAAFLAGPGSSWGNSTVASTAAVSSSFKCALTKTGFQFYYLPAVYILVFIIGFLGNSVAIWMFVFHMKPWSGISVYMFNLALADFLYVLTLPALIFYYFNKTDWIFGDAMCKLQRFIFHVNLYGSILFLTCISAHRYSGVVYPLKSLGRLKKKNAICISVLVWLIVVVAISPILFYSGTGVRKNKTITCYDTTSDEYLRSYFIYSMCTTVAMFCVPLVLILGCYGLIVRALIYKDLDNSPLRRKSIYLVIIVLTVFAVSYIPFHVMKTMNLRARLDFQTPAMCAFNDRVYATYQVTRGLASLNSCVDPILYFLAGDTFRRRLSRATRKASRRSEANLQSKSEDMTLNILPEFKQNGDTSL

As for `CC(C)(C)CN1CCC2(CC1)CN(c1ccccc1NC(=O)Nc1ccc(OC(F)(F)F)cc1)c1c(O)ccc(F)c12`, the Stability in the series on Liver microsome [1] was 78%; in the series on Liver microsome [3] it was 70%. Besides, the pIC50 on P2Y purinoceptor 1 [2] was 9.43; in the series with Platelet it was 6.04.

Take `CC(C)(C)CN1CCC2(CC1)CN(c1ccccc1NC(=O)Nc1ccc(OC(F)(F)F)cc1)c1c(O)ccc(C(F)(F)F)c12`: the Stability turned out to be 100% in the series with Liver microsome [1] and 98% in the series on Liver microsome [3]. Also, the pIC50 is 9.85 on P2Y purinoceptor 1 [2] and 6.89 in the series on Platelet.

For the compound `CC(C)(C)CN1CCC2(CC1)CN(c1ccccc1NC(=O)Nc1ccc(OC(F)(F)F)cc1)c1cccc(O)c12`, on P2Y purinoceptor 1 [2], the pIC50 is less than 6.82.

Take `CC(C)(C)CN1CCC2(CC1)CN(c1ccccc1NC(=O)Nc1nc3ccc(F)cc3s1)c1c(O)ccc(Cl)c12`: the Stability in the series on Liver microsome [1] came out at 100%; with Liver microsome [3], 89%. In addition, the pIC50 is 10.22 on P2Y purinoceptor 1 [2] and 6.64 with Platelet.

As to `CC(C)(C)CN1CCC2(CC1)CN(c1ccccc1NC(=O)Nc1csc(Cl)n1)c1c(O)ccc(Cl)c12`, the Stability in the series with Liver microsome [1] turned out to be 87%; with Liver microsome [3], 66%. The pIC50 on P2Y purinoceptor 1 [2] is 10.52; in the series with Platelet, 6.77.

`CN(C)S(=O)(=O)c1ccc(O)c2c1C1(CCN(CC(C)(C)C)CC1)CN2c1ccccc1NC(=O)Nc1ccc(OC(F)(F)F)cc1`: the values for the Stability in the series on Liver microsome [1] and in the series on Liver microsome [3] were 21% and 75%, respectively. Also, the pIC50 is 9.89 at P2Y purinoceptor 1 [2] and 6.38 with Platelet.

Regarding `CC(C)(C)CN1CCC2(CC1)CN(c1ccccc1NC(=O)Nc1ccc(OC(F)(F)F)cc1)c1cc(O)ccc12`, the pIC50 on P2Y purinoceptor 1 [2] was 8.34.

For the compound `CC(C)(C)CN1CCC2(CC1)CN(c1ccccc1NC(=O)Nc1ccc(OC(F)(F)F)cc1)c1c(O)cccc12`, the Stability in the series on Liver microsome [1] is 80%; in the series on Liver microsome [6], “Unstable”; in the series with Liver microsome [3] it was 87%. At P2Y purinoceptor 1 [4], the pKi was 8.40. Also, in series [5], the solubility was found to be 30 µg/mL (≈ 52.8 µM). Moreover, the pIC50 on P2Y purinoceptor 1 [2] is 9.64; in the series with Platelet, 5.80.

Values taken from ChEMBL document CHEMBL3286275, “Identification of 1-{2-[4-chloro-1'-(2,2-dimethylpropyl)-7-hydroxy-1,2-dihydrospiro[indole-3,4'-piperidine]-1-yl]phenyl}-3-{5-chloro-[1,3]thiazolo[5,4-b]pyridin-2-yl}urea, a potent, efficacious and orally bioavailable P2Y(1) antagonist as an antiplatelet agent” (Bioorg Med Chem Lett, 2014).
